Measurements taken from ChEMBL document CHEMBL4371006, “Discovery of N-[4-(Quinolin-4-yloxy)phenyl]benzenesulfonamides as Novel AXL Kinase Inhibitors” (J Med Chem, 2018).
Blank lines part the entries; values can stand above or below the compound they belong to. The source made the active and inactive calls. No cut-off for these calls is given here.

Assays:
[1] = Antitumor activity against AXL expressing mouse MXT cells allografted in mouse assessed as survival time at 15 mg/kg, ip qd administered 21 consecutive days; type: functional
How it was run: (§1)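 MXT mammary tumour cells implanted subcutaneously and staged to about 125 mm3. Dosing then began: once daily ip for 21 consecutive days, at 5 or 15 mg/kg, alongside a vehicle group, with 7 animals per group. Survival in days was recorded for each animal and given as mean ± SD, and as T/C% against the vehicle group (vehicle = 100%).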

[2] = Toxicity in mouse allografted with AXL expressing mouse MXT cells assessed as morbidity at 15 mg/kg, ip qd administered 21 consecutive days; type: organism-based; settings: in vivo
[3] = Antitumor activity against AXL expressing mouse MXT cells allografted in mouse assessed as prolongation of survival time at 5 to 15 mg/kg, ip qd administered 21 consecutive days; type: functional; settings: read-out: MED; how it was run: as §1
[4] = Antitumor activity against AXL expressing mouse MXT cells allografted in mouse assessed as reduction in tumor size at 15 mg/kg, ip qd administered 21 consecutive days relative to control; type: functional; design: scale not given: the % may be the effect or the level left
How it was run: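 MXT mammary tumor cells implanted subcutaneously, grown to about 125 mm3, then dosed ip once daily for 21 consecutive days at 5 or 15 mg/kg vs vehicle, 7 animals/group; tumor size compared with vehicle after 3 weeks, survival also recorded.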

[5] = biological target: T1, Hepatocyte growth factor receptor (Homo sapiens, UniProt P08581); experiment: Binding affinity to MET in SILAC-labeled human MDA-MB-231 cells lysate by mass spectrometry based kinAffinity assay; type: subcellular
T1 sequence (P08581 whole entry): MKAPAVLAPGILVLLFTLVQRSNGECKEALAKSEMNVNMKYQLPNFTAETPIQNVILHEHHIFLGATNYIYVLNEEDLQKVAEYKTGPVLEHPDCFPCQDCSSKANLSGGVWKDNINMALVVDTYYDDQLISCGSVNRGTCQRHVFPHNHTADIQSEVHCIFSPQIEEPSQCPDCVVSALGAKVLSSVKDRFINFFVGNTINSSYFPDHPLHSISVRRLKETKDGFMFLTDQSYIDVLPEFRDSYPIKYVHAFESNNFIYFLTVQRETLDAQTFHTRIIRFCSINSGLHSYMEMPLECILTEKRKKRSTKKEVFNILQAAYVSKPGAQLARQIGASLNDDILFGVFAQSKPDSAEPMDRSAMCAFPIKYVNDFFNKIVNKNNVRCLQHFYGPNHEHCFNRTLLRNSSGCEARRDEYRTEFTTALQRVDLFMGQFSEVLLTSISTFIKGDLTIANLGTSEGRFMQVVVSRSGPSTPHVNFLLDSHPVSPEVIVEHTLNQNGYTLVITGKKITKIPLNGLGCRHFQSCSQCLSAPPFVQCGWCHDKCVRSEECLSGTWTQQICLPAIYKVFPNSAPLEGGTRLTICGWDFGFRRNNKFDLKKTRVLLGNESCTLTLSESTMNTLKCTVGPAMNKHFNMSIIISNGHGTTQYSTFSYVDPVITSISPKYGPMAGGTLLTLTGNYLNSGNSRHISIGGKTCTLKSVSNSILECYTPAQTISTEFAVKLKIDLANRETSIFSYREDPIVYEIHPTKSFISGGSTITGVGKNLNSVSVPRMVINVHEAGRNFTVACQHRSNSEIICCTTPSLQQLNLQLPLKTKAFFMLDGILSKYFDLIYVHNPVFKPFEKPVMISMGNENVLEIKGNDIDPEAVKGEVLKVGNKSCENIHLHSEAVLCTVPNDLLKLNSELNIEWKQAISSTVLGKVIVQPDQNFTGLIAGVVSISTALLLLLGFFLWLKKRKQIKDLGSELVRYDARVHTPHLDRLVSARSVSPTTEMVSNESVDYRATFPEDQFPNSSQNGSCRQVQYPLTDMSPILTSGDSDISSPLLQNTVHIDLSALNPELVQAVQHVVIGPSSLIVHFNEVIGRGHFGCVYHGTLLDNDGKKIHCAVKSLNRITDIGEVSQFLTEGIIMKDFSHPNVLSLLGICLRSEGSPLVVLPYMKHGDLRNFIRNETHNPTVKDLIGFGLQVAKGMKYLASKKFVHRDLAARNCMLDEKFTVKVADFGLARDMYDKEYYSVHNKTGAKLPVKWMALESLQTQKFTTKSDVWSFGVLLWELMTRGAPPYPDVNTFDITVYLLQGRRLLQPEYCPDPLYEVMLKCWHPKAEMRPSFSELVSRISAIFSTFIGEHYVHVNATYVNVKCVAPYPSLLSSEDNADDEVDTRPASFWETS
How it was run: (§2)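 Chemical proteomics: MDA-MB-231 lysate bound to matrix of immobilized broad kinase inhibitors at several densities (BC50), then competed with increasing free compound (CC50); proteins quantified by mass spectrometry, Kd via Cheng-Prusoff. Two competition formats run in parallel to check equilibrium.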

TGF-beta receptor type-1 = TGF-beta receptor type-1 (Homo sapiens, UniProt P36897); experiment: Binding affinity to TGFBR1 in SILAC-labeled human MDA-MB-231 cells lysate by mass spectrometry based kinAffinity assay; type: subcellular
How it was run: (§3)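 MDA-MB-231 lysate applied to KinAffinity matrix of immobilized broadband kinase inhibitors at graded densities to obtain BC50 per target. Competition then run with increasing free compound to give CC50; Kd derived by Cheng-Prusoff. Two competition experiments in parallel to check equilibrium, one with lysate pre-incubated with compound before adding matrix. Quantitation by mass spectrometry.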

[6] = biological target: Protein-tyrosine kinase 2-beta (Homo sapiens, UniProt Q14289); experiment: Binding affinity to PYK2 in SILAC-labeled human MDA-MB-231 cells lysate by mass spectrometry based kinAffinity assay; type: subcellular; how it was run: as §3
[7] = biological target: Serine/threonine-protein kinase SIK3 (Homo sapiens, UniProt Q9Y2K2); experiment: Binding affinity to QSK in SILAC-labeled human MDA-MB-231 cells lysate by mass spectrometry based kinAffinity assay; type: subcellular; how it was run: as §3
[8] = biological target: T1, Hepatocyte growth factor receptor; experiment: Binding affinity to c-MET in SILAC-labeled human MDA-MB-231 cells lysate by mass spectrometry based kinAffinity assay; type: subcellular; how it was run: as §3
[9] = biological target: Mitogen-activated protein kinase kinase kinase 3 (Homo sapiens, UniProt Q99759); experiment: Binding affinity to MAP3K3 in SILAC-labeled human MDA-MB-231 cells lysate by mass spectrometry based kinAffinity assay; type: subcellular; how it was run: as §2
[10] = biological target: Mitogen-activated protein kinase kinase kinase kinase 4 (Homo sapiens, UniProt O95819); experiment: Binding affinity to MAP4K4 in SILAC-labeled human MDA-MB-231 cells lysate by mass spectrometry based kinAffinity assay; type: subcellular; how it was run: as §2
[11] = biological target: MAP/microtubule affinity-regulating kinase 4 (Homo sapiens, UniProt Q96L34); experiment: Binding affinity to MARK4 in SILAC-labeled human MDA-MB-231 cells lysate by mass spectrometry based kinAffinity assay; type: subcellular; how it was run: as §2
Chain of MAP/microtubule affinity-regulating kinase 4 (Q96L34 whole entry): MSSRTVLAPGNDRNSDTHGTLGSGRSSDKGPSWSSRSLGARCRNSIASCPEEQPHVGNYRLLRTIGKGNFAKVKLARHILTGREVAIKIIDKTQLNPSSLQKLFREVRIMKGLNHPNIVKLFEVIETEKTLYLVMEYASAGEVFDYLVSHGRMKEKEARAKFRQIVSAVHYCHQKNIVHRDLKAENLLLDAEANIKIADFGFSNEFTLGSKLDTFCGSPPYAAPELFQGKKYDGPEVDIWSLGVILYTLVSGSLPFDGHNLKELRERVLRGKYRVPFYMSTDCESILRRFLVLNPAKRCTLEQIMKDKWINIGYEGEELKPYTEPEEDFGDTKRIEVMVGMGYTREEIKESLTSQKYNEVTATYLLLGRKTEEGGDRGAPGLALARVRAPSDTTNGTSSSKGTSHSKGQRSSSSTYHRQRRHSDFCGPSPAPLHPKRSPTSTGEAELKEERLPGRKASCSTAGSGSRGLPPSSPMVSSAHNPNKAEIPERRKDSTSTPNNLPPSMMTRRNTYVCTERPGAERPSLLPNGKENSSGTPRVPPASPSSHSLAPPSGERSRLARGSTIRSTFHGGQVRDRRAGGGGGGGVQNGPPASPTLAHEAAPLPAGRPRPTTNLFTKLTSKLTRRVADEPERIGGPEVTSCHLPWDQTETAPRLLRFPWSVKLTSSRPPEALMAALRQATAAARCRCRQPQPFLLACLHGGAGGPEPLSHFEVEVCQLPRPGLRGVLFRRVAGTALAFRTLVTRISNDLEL

[12] = biological target: Cyclin-dependent kinase 18 (Homo sapiens, UniProt Q07002); experiment: Binding affinity to PCTK3 in SILAC-labeled human MDA-MB-231 cells lysate by mass spectrometry based kinAffinity assay; type: subcellular; how it was run: as §3
[13] = Toxicity in SCID/beige mouse xenografted with human MDA-MB-231 cells assessed as body weight gain at 30 mg/kg, ip bid measured 3 times per week starting at day 12; type: organism-based; settings: in vivo
MDA-MB-231 = experiment: Antitumor activity against human MDA-MB-231 cells xenografted in mouse assessed as tumor growth inhibition at 30 mg/kg, ip bid measured 3 times per week starting at day 12; type: functional, organism-based
How it was run: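 Female SCID/Beige mice inoculated with 2 x 10^6 MDA-MB-231 cells in HBSS:Matrigel (1:1) into third mammary fat pad under ketamine/xylazine. Test agent 30 mg/kg ip twice daily (12 h apart) in PEG400/H2O 70:30, or paclitaxel 10 mg/kg iv three times weekly; 10 mice/group. Tumors measured three times weekly from day 12; lungs and lymph nodes excised, formalin-fixed, nodes H&E-scored (mean ± SEM).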

[14] = biological target: Epithelial discoidin domain-containing receptor 1 (Homo sapiens) (UniProt Q08345); experiment: Binding affinity to DDR1 (unknown origin) at 10 uM
Chain of Epithelial discoidin domain-containing receptor 1 (Homo sapiens) (Q08345 whole entry, the tested form may be a part): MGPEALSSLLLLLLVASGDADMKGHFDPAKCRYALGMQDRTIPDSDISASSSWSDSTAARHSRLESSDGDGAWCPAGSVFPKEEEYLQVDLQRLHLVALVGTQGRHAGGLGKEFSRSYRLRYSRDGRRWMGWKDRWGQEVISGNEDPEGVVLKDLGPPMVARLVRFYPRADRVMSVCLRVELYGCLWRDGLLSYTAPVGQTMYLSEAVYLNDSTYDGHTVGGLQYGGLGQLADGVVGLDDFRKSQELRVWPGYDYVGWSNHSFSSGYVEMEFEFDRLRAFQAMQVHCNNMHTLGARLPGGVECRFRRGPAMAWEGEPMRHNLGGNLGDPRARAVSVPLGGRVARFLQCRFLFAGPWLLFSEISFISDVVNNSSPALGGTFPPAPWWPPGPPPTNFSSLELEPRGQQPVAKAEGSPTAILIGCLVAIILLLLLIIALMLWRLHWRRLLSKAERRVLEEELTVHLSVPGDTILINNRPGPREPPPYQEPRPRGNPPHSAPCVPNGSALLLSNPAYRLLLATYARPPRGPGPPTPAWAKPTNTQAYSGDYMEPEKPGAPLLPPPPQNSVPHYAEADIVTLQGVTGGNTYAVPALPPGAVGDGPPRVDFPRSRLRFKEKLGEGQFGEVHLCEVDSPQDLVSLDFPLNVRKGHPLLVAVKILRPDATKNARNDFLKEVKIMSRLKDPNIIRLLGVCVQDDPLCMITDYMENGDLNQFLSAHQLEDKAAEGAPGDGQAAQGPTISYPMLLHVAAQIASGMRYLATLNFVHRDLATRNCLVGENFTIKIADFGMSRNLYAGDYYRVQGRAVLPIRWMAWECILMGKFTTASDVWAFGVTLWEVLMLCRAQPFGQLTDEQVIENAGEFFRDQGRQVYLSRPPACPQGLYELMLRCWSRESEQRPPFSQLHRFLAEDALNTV

[15] = biological target: Epithelial discoidin domain-containing receptor 1 (Homo sapiens) (UniProt Q08345); experiment: Inhibition of DDR1 (unknown origin) using biotinylated peptide as substrate at 10 uM by TR-FRET assay
[16] = biological target: Receptor-type tyrosine-protein kinase FLT3 (Homo sapiens) (UniProt P36888); experiment: Inhibition of FLT3 (unknown origin) using fluorescence labeled peptide as substrate at 10 uM by IMAP assay
Chain of Receptor-type tyrosine-protein kinase FLT3 (Homo sapiens) (P36888 whole entry): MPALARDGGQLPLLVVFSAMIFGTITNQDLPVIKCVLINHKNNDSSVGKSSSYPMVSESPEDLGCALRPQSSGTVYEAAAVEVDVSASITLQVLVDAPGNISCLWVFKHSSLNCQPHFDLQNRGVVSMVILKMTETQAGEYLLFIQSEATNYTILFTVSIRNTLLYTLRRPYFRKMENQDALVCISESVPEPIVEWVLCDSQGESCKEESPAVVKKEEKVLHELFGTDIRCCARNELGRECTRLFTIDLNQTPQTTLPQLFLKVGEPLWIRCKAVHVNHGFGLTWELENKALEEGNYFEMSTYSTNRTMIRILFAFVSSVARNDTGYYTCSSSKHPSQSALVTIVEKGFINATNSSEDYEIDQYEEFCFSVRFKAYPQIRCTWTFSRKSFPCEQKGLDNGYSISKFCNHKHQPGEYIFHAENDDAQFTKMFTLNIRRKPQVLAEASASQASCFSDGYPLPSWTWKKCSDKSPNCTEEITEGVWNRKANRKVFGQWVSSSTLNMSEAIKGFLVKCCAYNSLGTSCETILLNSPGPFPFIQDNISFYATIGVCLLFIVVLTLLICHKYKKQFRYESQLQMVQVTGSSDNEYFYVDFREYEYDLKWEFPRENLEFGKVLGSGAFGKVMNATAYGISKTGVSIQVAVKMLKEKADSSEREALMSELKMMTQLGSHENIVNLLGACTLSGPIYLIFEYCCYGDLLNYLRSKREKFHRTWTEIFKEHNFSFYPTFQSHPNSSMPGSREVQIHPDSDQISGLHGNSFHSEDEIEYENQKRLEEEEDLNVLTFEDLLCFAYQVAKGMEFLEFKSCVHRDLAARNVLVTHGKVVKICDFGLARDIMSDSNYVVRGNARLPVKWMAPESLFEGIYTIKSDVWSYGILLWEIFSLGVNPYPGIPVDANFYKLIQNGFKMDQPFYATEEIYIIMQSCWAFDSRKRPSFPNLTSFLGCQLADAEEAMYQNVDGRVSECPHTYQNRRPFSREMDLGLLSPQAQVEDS
How it was run: (§4)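 IMAP fluorescence-polarization kinase assay at 10 µmol/L compound, run in triplicate by a contract lab. A fluorescently labeled substrate peptide is phosphorylated, then nanoparticles carrying trivalent metal bind the phosphopeptide and slow its rotation. Read-out is fluorescence polarization, expressed as percent inhibition.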

[17] = biological target: Receptor-type tyrosine-protein kinase FLT3 (Homo sapiens) (UniProt P36888); experiment: Inhibition of FLT3 (unknown origin) using biotinylated peptide as substrate at 10 uM by TR-FRET assay
[18] = biological target: Proto-oncogene tyrosine-protein kinase receptor Ret (Homo sapiens) (UniProt P07949); experiment: Inhibition of RET (unknown origin) using fluorescence labeled peptide as substrate at 10 uM by IMAP assay
How it was run: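 Kinase selectivity profiling, run by a contract lab, with the test compound at 10 µmol/L in triplicate. In the IMAP format, the kinase phosphorylates a fluorescently labelled substrate peptide in solution. A binding solution of trivalent metal-based nanoparticles is then added to capture the phosphopeptide, and the drop in rotational speed is read as fluorescence polarization. Results are given as percent inhibition of each kinase.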

[19] = biological target: Tyrosine-protein kinase CSK (Homo sapiens, UniProt P41240); experiment: Inhibition of CSK (unknown origin) using fluorescence labeled peptide as substrate at 10 uM by IMAP assay; how it was run: as §4
[20] = biological target: Insulin receptor (Homo sapiens) (UniProt P06213); experiment: Inhibition of INSR (unknown origin) using fluorescence labeled peptide as substrate at 10 uM by IMAP assay; how it was run: as §4
[21] = biological target: Tyrosine-protein kinase SYK (Homo sapiens) (UniProt P43405); experiment: Binding affinity to SYK (unknown origin) at 10 uM
[22] = biological target: Serine/threonine-protein kinase B-raf (Homo sapiens) (UniProt P15056); experiment: Inhibition of BRAF (unknown origin) at 10 uM by reporter probe displacement binding assay
Chain of Serine/threonine-protein kinase B-raf (Homo sapiens) (P15056 whole entry): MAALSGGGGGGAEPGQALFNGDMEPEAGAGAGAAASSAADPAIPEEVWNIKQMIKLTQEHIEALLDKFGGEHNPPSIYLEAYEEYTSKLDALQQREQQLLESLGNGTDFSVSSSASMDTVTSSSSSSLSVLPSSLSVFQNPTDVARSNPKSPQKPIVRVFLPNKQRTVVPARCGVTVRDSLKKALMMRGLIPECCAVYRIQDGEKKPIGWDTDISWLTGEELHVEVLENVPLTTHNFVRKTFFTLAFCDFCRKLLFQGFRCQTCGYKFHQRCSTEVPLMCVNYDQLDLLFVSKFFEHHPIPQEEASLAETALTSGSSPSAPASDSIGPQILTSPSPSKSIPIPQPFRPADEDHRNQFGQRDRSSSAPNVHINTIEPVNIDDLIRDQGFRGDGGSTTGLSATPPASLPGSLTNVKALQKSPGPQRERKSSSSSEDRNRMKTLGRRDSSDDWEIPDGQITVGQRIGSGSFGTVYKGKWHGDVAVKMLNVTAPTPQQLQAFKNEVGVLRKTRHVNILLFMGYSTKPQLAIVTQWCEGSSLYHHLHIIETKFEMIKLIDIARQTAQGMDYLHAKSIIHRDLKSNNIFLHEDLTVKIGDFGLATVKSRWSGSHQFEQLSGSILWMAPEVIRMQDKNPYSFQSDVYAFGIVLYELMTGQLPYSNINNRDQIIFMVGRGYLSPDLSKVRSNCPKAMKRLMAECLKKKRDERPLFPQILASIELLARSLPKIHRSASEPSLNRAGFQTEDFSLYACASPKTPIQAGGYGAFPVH

[23] = biological target: Tyrosine-protein kinase JAK3 (Homo sapiens) (UniProt P52333); experiment: Inhibition of JAK3 (unknown origin) using fluorescence labeled peptide as substrate at 10 uM by IMAP assay

Structure (SMILES): COc1cc2c(Oc3ccc(NS(=O)(=O)c4cc(F)ccc4F)cc3F)ccnc2cc1OCCCN1CCCC(C)C1 (stereo not given)
T/C [1]: 127% | Activity [2]: Non-Toxic | minimal effective dose [3]: 5 mg/kg | Activity [4]: 40%

Kd(free) [5]: 0.006 µM | Kd(free) (TGF-beta receptor type-1): 0.205 µM | Kd(free) [6]: 6.928 µM | Kd(free) [7]: 7.63 µM
Structure (SMILES): COc1cc2c(Oc3ccc(NS(=O)(=O)c4c(F)cccc4F)cc3F)ccnc2cc1OCCCN1CCN(C)CC1

Kd(free) [8]: 0.041 µM | Kd(free) [9]: 3.133 µM | Kd(free) [10]: 3.75 µM | Kd(free) [11]: 5.975 µM | Kd(free) [12]: > 6.194 µM
Structure (SMILES): COc1cc2c(Oc3ccc(NS(=O)(=O)c4cc(F)ccc4F)cc3F)ccnc2cc1OCCCN1CCN(C)CC1
Activity [13]: Toxic | TGI (MDA-MB-231): Active

inhibition [14]: Active | inhibition [15]: Active | inhibition [16]: Active | inhibition [17]: Active | inhibition [18]: Active | inhibition [19]: Active | inhibition [20]: Active | inhibition [21]: Active | inhibition [22]: Active | inhibition [23]: Active
Structure (SMILES): COc1cc2c(Oc3ccc(NS(=O)(=O)c4ccccc4C(F)(F)F)cc3F)ccnc2cc1OCCCN1CCN(C)CC1
